ChEMBL document CHEMBL1123502, “Synthesis of [[(naphthalenylmethoxy)- and [[(quinolinylmethoxy)phenyl]amino]oxoalkanoic acid esters. A novel series of leukotriene D4 antagonists and 5-lipoxygenase inhibitors” (J Med Chem, 1986)

What was measured:
[1] = In vivo inhibition of LTD4-induced bronchospasm in guinea pig at dose of 50 mg/kg; conditions: Cavia porcellus
[2] = target: T1, Polyunsaturated fatty acid 5-lipoxygenase (Rattus norvegicus) (UniProt P12527); test: In vitro inhibition of rat polymorphonuclear leukocyte (PMN) 5-Lipoxygenase at 100 uM
T1 sequence (whole entry): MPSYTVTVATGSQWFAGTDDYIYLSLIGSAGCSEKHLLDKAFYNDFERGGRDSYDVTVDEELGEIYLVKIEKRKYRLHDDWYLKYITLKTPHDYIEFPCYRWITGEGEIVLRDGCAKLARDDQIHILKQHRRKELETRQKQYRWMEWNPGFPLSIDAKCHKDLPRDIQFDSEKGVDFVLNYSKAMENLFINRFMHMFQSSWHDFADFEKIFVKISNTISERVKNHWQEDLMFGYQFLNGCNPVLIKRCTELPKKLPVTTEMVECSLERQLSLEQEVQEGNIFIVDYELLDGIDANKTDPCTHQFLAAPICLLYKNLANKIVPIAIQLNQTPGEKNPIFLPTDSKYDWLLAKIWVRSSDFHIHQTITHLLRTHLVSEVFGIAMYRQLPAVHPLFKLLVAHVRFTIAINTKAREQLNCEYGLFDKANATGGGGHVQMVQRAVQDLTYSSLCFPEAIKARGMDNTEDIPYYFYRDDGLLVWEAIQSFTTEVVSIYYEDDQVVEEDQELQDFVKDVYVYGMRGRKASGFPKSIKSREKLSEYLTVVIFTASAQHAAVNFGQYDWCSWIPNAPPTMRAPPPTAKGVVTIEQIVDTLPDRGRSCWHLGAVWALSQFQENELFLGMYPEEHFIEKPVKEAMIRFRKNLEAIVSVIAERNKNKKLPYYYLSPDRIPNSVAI

[3] = target: T2, Polyunsaturated fatty acid 5-lipoxygenase (Rattus norvegicus, UniProt P12527); test: Inhibition of rat polymorphonuclear leukocyte (PMN) 5-Lipoxygenase in vitro
T2 sequence (P12527 whole entry): T1 sequence (whole entry)
Procedure, shortened: (§1)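 Peritoneal PMNs came from female Wistar rats 24 h after ip 6% glycogen. Cells at 2×10^7/mL in HBSS with Ca2+/Mg2+ and 10 mM L-cysteine were preincubated with drug or vehicle for 10 min at 37 °C. The reaction was stopped with ice-cold water and acidified to pH 3.5, and LO and CO products were ether-extracted. IC50 per metabolite came from nonlinear regression.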

[4] = tested on: Cavia porcellus; test: Compound was evaluated in vivo for the percent inhibition of Ovalbumin-induced (OA) bronchospasm in guinea pig at dose of 50 mg/kg id; format: functional; conditions: route intraduodenal
Procedure, shortened: (§2)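 Male Hartley guinea pigs (350-600 g) were sensitized with ovalbumin (5 mg ip plus 5 mg sc) and used 3-5 weeks later. They were anesthetized with pentobarbital, ventilated, and given indomethacin (10 mg/kg iv, 9 min before challenge) and chlorpheniramine (1.0 mg/kg iv, 1 min later). Drug was given id (or as noted) 10 min before 1% aerosolized ovalbumin; controls received saline. Overflow volume at 1, 3 and 5 min was taken as % of maximal bronchoconstriction and converted to % inhibition.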

[5] = target: Cyclooxygenase (Rattus norvegicus) (UniProt P35355+Q63921); test: In vitro inhibition of rat polymorphonuclear leukocyte (PMN) Prostaglandin G/H synthase at 100 uM
[6] = tested on: Cavia porcellus; test: Compound was evaluated in vivo for the percent inhibition of LTD4-induced bronchospasm in guinea pig at dose of 50 mg/kg id; format: functional; conditions: route intraduodenal
Procedure, shortened: (§3)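 Male guinea pigs (350-600 g) were anesthetized with pentobarbital sodium (50 mg/kg ip), cannulated and artificially ventilated, and spontaneous respiration arrested with pentobarbital (15 mg/kg iv). Indomethacin (10 mg/kg iv) was given 9 min before challenge. Drug was given id (or as noted) 10 min before iv LTD4 (0.3-1 μg/kg); controls received saline. Overflow volume at 1, 3 and 5 min was taken as % of maximal bronchoconstriction and converted to % inhibition versus control.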

[7] = tested on: Cavia porcellus; test: Compound was evaluated in vivo for the percent inhibition of Ovalbumin-induced (OA) bronchospasm in guinea pig at dose of 100 mg/kg id; format: functional; conditions: route intraduodenal
Procedure, shortened: as §2

[8] = target: T3, Cyclooxygenase (Rattus norvegicus, UniProt P35355+Q63921); test: In vitro inhibition of rat polymorphonuclear leukocyte (PMN) Prostaglandin G/H synthase; format: protein assay
T3 sequence (P35355 whole entry): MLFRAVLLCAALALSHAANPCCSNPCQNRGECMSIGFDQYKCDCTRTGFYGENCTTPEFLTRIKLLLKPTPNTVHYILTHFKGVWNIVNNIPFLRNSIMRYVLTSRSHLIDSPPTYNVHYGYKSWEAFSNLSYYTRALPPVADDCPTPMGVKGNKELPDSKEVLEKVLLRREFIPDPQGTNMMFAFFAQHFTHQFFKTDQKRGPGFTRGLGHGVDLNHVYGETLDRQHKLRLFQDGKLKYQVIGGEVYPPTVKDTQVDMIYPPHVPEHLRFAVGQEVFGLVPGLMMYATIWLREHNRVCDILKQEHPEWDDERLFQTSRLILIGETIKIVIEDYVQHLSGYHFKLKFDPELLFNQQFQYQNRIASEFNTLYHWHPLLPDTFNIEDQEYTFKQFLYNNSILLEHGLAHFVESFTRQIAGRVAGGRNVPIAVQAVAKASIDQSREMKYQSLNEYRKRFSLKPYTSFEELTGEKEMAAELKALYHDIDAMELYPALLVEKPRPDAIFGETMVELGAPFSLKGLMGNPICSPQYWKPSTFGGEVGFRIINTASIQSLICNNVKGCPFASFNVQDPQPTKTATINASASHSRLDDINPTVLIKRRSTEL
T3 sequence (Q63921 whole entry): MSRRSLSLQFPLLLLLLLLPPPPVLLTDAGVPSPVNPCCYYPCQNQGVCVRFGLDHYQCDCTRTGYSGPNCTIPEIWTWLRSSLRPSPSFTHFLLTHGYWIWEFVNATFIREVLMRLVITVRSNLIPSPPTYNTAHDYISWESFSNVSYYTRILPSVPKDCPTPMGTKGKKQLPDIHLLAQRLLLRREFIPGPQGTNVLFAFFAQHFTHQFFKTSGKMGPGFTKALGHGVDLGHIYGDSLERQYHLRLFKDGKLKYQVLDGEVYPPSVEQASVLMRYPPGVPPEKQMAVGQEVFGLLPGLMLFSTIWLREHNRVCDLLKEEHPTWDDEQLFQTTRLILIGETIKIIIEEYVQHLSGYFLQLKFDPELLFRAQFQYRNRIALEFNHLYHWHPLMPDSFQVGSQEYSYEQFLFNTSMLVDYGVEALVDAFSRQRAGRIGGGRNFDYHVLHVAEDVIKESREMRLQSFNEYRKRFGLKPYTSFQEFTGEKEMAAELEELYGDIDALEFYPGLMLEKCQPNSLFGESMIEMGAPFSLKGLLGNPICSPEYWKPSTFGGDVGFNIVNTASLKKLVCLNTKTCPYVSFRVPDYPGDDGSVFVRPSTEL
Procedure, shortened: as §1

[9] = tested on: Cavia porcellus; test: Compound was evaluated in vivo for the percent inhibition of Ovalbumin-induced (OA) bronchospasm in guinea pig at dose of 10 mg/kg iv; format: functional
Procedure, shortened: as §2

[10] = tested on: Cavia porcellus; test: Compound was evaluated in vivo for the percent inhibition of LTD4-induced bronchospasm in guinea pig at dose of 10 mg/kg iv; format: functional
Procedure, shortened: as §3

[11] = species: Cavia porcellus; test: Compound was evaluated for its effect on LTD4-induced contraction of guinea pig trachea; format: functional
Procedure, shortened: (§4)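 Isolated guinea pig tracheal spiral strips were contracted with LTC4 or LTD4, with antagonist at 3×10^-6 M versus untreated control. Responses are expressed as percentage of the tissue's maximal response to carbachol (1 mM). Potency is given as -log of the agonist concentration (M) giving a half-maximal response. pKB = -log([B]/(dose ratio - 1)), where dose ratio = treated ED50 ÷ control ED50. Control vs treated compared by unpaired Student's t test.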

[12] = species: Cavia porcellus; test: Compound was evaluated for its effect on LTC4-induced contraction of guinea pig trachea; percentage of maximal response of tissue to carbachol; format: functional
Procedure, shortened: as §4

[13] = species: Cavia porcellus; test: Compound was evaluated for its effect on LTD4-induced contraction of guinea pig trachea; percentage of maximal response of tissue to carbachol; format: functional
Procedure, shortened: as §4

[14] = species: Cavia porcellus; test: Compound was evaluated for its effect on LTC4-induced contraction of guinea pig trachea; format: functional
Procedure, shortened: as §4

Structure (SMILES)	inhibition [1]	IC50 [3]	inhibition [5]	further results
O=C(O)CCNC(=O)c1cccc(OCc2ccc3ccccc3c2)c1	10%	–	–	inhibition [2]: < 50%
CCOC(=O)CCC(=O)Nc1cccc(OCc2ccc3ccccc3n2)c1	95%	12.6 µM	< 50%	inhibition in vivo at 50 mg/kg [4]: 6%
N#CCCNC(=O)c1cccc(OCc2ccc3ccccc3c2)c1	–	–	–	inhibition [2]: < 50%
CCCCCC(O)c1cccc(OCc2ccc3ccccc3n2)c1 (stereo not given)	–	–	< 50%	–
COC(=O)CCC(=O)Nc1ccc(NC(=O)CCC(=O)OC)c(OCc2ccc3ccccc3n2)c1	–	–	–	inhibition in vivo at 50 mg/kg [6]: 18%; inhibition [2]: < 50%
COC(=O)CCC(=O)Nc1cccc(OCc2cccc3cccnc23)c1	–	–	–	inhibition [2]: < 50%
COC(=O)CCC(=O)Nc1cccc(OCc2ccc3ccc(C)cc3n2)c1	-6.1%	–	< 50%	inhibition [2]: < 50%
COC(=O)CCC(=O)Nc1cccc(OCc2ccc3ccccc3n2)c1C#N	-6%	–	< 50%	inhibition [2]: < 50%
COC(=O)CCC(=O)Nc1ccccc1OCc1ccc2ccccc2n1	-6%	–	–	inhibition in vivo at 100 mg/kg [7]: 9%; inhibition [2]: < 50%
O=C(O)CCNC(=O)c1cccc(COc2ccc3ccccc3c2)c1	2%	–	–	inhibition [2]: < 50%
COC(=O)CCCC(=O)Nc1cccc(OCc2ccc3ccccc3n2)c1	–	10.4 µM	–	–
O=C(O)CCC(=O)N(O)c1cccc(OCc2ccc3ccccc3c2)c1	–	15.7 µM	–	inhibition in vivo at 50 mg/kg [4]: -35%
COC(=O)CCC(=O)N(C)c1cccc(OCc2ccc3ccccc3n2)c1	48%	14 µM	< 50%	inhibition in vivo at 50 mg/kg [4]: 2%
COC(=O)CCNC(=O)c1cccc(OCc2ccc3ccccc3n2)c1	-3%	35.2 µM	–	–
COC(=O)CCC(=O)N(O)c1cccc(OCc2ccc3ccccc3n2)c1	97%	1.4 µM	–	-Log ED50 [11]: 7.79; pKB [11]: 5.33; Max contractility [12]: 77%; Max contractility [13]: 63%; inhibition in vivo at 50 mg/kg [4]: 76%; IC50 [8]: 40 µM; -Log ED50 [14]: 7.5; pKB [14]: 5.35
CCOC(=O)CC(=O)Nc1cccc(OCc2ccc3ccccc3n2)c1	–	19 µM	< 50%	inhibition in vivo at 50 mg/kg [4]: 67%
COC(=O)C(=O)Nc1cccc(OCc2ccc3ccccc3n2)c1	-2%	5.3 µM	< 50%	–
COC(=O)CCC(=O)Nc1cccc(Oc2ccc3ccccc3n2)c1	29%	26 µM	–	inhibition in vivo at 50 mg/kg [4]: -55%
COC(=O)CC(=O)Nc1cccc(OCc2ccc3ccccc3n2)c1	–	24.6 µM	< 50%	inhibition in vivo at 50 mg/kg [4]: 57%
COC(=O)CCC(=O)Nc1cccc(OCc2ccc3ccccc3n2)c1C	–	15.5 µM	< 50%	–
O=C(O)CCC(=O)Nc1cccc(OCc2ccc3ccccc3n2)c1	66%	–	–	inhibition in vivo at 50 mg/kg [4]: -20%; inhibition [2]: < 50%
COC(=O)CCC(=O)Nc1cc(OCc2ccc3ccccc3n2)ccc1C	23%	7.6 µM	< 50%	–

Second part, led by results:

inhibition [1]	IC50 [3]	inhibition [5]	Structure (SMILES)	further results
–	1.91 µM	< 50%	COC(=O)CCC(=O)Nc1cccc(COc2ccc3ccccc3c2)c1	–
–	29.5 µM	< 50%	COC(=O)CCNC(=O)c1cccc(OCc2ccc3ccccc3c2)c1	–
-1%	6.9 µM	< 50%	COC(=O)C(=O)Nc1cccc(OCc2ccc3ccccc3c2)c1	–
–	86.2 µM	< 50%	COC(=O)CCC(=O)Nc1ccccc1OCc1ccc2ccccc2c1	–
12%	–	–	COC(=O)CCC(=O)Nc1ccc(OCc2ccc3ccccc3c2)cc1	inhibition [2]: < 50%
5%	0.86 µM	–	COC(=O)CCC(=O)N(O)c1cccc(COc2ccc3ccccc3c2)c1	IC50 [8]: 6.1 µM
-6%	60.5 µM	–	COC(=O)CCNC(=O)c1cccc(COc2ccc3ccccc3c2)c1	–
–	3.2 µM	< 50%	COC(=O)CCC(=O)Nc1cccc(OCc2ccc3ccccc3c2)c1	inhibition in vivo at 10 mg/kg [9]: 10%; inhibition in vivo at 10 mg/kg [10]: 54%
–	9.5 µM	< 50%	COC(=O)CC(=O)Nc1cccc(OCc2ccc3ccccc3c2)c1	–
5%	12.6 µM	–	COC(=O)CCCC(=O)Nc1cccc(OCc2ccc3ccccc3c2)c1	–
-7%	2.6 µM	< 50%	COC(=O)CCC(=O)Nc1ccc(OCc2ccc3ccccc3n2)cc1	–
–	0.6 µM	–	COC(=O)CCC(=O)N(O)c1cccc(OCc2ccc3ccccc3c2)c1	inhibition in vivo at 50 mg/kg [4]: 18%; IC50 [8]: 7.4 µM
86%	28 µM	< 50%	COC(=O)CCC(=O)Nc1cccc(OCc2ccc3ccccc3n2)c1	inhibition in vivo at 50 mg/kg [4]: 43%
